High-throughput results: PubChem, Broad Institute
CFTR F508del cor = correctors of CFTR F508del function in bronchial epithelial cells; CFBE cells, YFP halide quenching; stimulated with forskolin plus potentiator P3; % fluorescence drop versus neutral controls; AID 720511; activity (quench increase), % at 7.58 µM; hit rate 0.36% among 350,000;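 active = mean added fluorescence quench of at least 8% versus neutral control, with both replicates also reaching 8%; inconclusive = only one of the mean or replicate conditions met; inactive = mean below 8% and not both replicates reaching 8%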;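 also: cells transiently co-express mutant CFTR-F508del with the halide-sensitive YFP; corrector assay measuring rescue of mutant channel to the surface after 24 h compound exposure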
Cneo AK release = Cryptococcus neoformans lysis via adenylate kinase release; C. neoformans lysis, adenylate kinase release luminescence, 4 h; normalised: neutral wells 0, clomiphene wells 100; lysis activity, % at 15 µM; hit rate 0.2% among 360,000;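 active = mean lysis activity across replicates of at least 80%, whatever share of replicates individually reach that level; inactive = mean lysis activity below 80%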
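Schedule: static 4 h at 37 °C with compound, 1 h detection; system: C. neoformans cells; benchmarks: Clomiphene as positive control; buffer or medium: fresh YPD medium; measure: luminescence rise reflecting yeast cell lysis; measured by: luminescent adenylate kinase detection reagent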
PGC1a acetyl inh = modulators of PGC1a acetylation; inhibition, % at 15.6 µM; hit rate 0.17% among 350,000; U2OS PGC1a acetylation, AlphaScreen anti-acetyl-lysine; with virally co-expressed GCN5 acetyltransferase;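 active = every replicate shows inhibition of at least 40%; inconclusive = mean inhibition at least 40% but some replicate below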;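 also: 0% = neutral control wells and 100% = positive control wells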
FN deposition inh = fibronectin deposition inhibition; AID 743247; AH1F fibroblasts, Alexa488-fibronectin deposition fluorescence, overnight; hit rate 0.086% among 350,000; inhibition, % at 12.6 µM;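 active = mean inhibition across replicates of 30% or more, regardless of how many single replicates reach that level; inconclusive = mean under 30% yet at least half of replicates reach 30%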;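 also: positive control wells lacked labelled fibronectin entirely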
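Material: AH1F fibroblast monolayer depositing Alexa488-labelled fibronectin into matrix / Amount: 10000 AH1F cells per well / Signal: fluorescence 485/525 nm / Medium: DMEM, 2% serum / Compound: single dose, pinned / Incubation: 1 h cell adhesion before compound, then overnight fibronectin incubation / Reagent: Alexa488-FN, 24 nM final / Read-out: inhibition of fibronectin deposition signal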
DENV2 CPE rescue = DENV2-induced cell death inhibition. CPE inhibition, % at 9.99 µM. hit rate 1.7% among 350,000. DENV2-infected cells, cytopathic effect rescue, plate reader; in the data active = CPE inhibition above about 20%, passing the limit was not always enough; inconclusive = no clear call, values can overlap the other calls; tested in BHK-21 cells;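 also: 0% = median of neutral control wells and 100% = median of positive control wells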
XiGFP reactiv = X-chromosome reactivation activator | XiGFP mouse fibroblasts, % GFP-positive cells imaging, 3 d; cells co-treated with 5-aza-dC sensitizer; scaled so ellipticine positive control = 100% | activation, % at 7.58 µM | hit rate 0.055% among 360,000;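 active = mean normalized replicate activation at least 10% and every replicate at or above 10%; inconclusive = only one of the two criteria met; inactive = mean below 10% and not all replicates reach 10%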;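 also: 0% = median of on-plate neutral control wells and 100% = ellipticine 6 µM median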
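System: XiGFP fibroblasts, SV40-immortalized. Medium: DMEM plus 5-aza-dC sensitizer. Doses: single point. Timing: 3 d treatment, 15 min room-temperature fixation. Control set: ellipticine 6 µM.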
* hit, by the source's call; ! = not confirmed by another sample. In the library only some 1.9% were active in any assay of this set; here they are far more common.

CN(C)CC(=O)N[C@@H]1CC[C@H](CCNC(=O)C2CCCC2)O[C@@H]1CO was read as CFTR F508del cor -2.5, Cneo AK release 0.7, PGC1a acetyl inh 12.9, DENV2 CPE rescue 53.6* and XiGFP reactiv -0.4.
Screening CCC(=O)N1[C@H](CO)[C@@H](c2ccc(-c3cccc(F)c3)cc2)[C@@H]1CN(C)C(C)=O returned CFTR F508del cor -2.3, Cneo AK release 3.6, PGC1a acetyl inh 1.4, DENV2 CPE rescue 34.4* and XiGFP reactiv 0.0.
`C[C@@H]1CCCCO[C@H](CN(C)C(=O)NC2CCCCC2)[C@H](C)CN([C@@H](C)CO)C(=O)c2cc(NS(=O)(=O)c3ccc(F)cc3)ccc2O1` gave CFTR F508del cor -1.4, Cneo AK release 50.9, PGC1a acetyl inh -13.1, FN deposition inh 1.6, DENV2 CPE rescue 50.6* and XiGFP reactiv -0.1.
`O=C(NCC[C@@H]1CC[C@H](NS(=O)(=O)c2cccc(F)c2)[C@@H](CO)O1)Nc1cc(F)ccc1F` gave CFTR F508del cor 0.0, Cneo AK release 1.2, PGC1a acetyl inh -7.9, DENV2 CPE rescue 2.9 and XiGFP reactiv 0.1.
Cc1nc2ccc(C(=O)N3c4ccccc4N=C(c4ccc(C(F)(F)F)cc4)C3C(=O)NC(C)(C)C)cc2[nH]1 (configuration not stated) was read as CFTR F508del cor 1.2, FN deposition inh -4.3, DENV2 CPE rescue 36.9* and XiGFP reactiv -0.1.
`COc1ccccc1CNC(=O)C[C@@H]1C[C@H]2c3cc(NC(=O)c4ccc5c(c4)OCO5)ccc3O[C@H]2[C@H](CO)O1` gave CFTR F508del cor -1.8, Cneo AK release -15.3, PGC1a acetyl inh 0.9, DENV2 CPE rescue -5.9 and XiGFP reactiv 0.1.
CN(C)c1ccc(CNS(=O)(=O)c2ccc3c(c2)C(C)(C)C(=O)N3C)cc1 was read as CFTR F508del cor -4.4, Cneo AK release 0.6, PGC1a acetyl inh -4.3, FN deposition inh 3.5, DENV2 CPE rescue 48.5* and XiGFP reactiv -0.1.
Screening COc1ccccc1Nc1nc(N)nc(-c2oc3ccccc3c2C)n1 returned Cneo AK release 0.1, PGC1a acetyl inh 1.3 and FN deposition inh -2.4.
`CCOc1ccc(CCN2C(=S)N([C@@H](Cc3ccc(O)cc3)CN3CCC[C@@H]3CN3C(=S)NC[C@@H]3CC(C)C)C[C@@H]2CC(C)C)cc1` gave CFTR F508del cor 5.3, Cneo AK release 2.2, PGC1a acetyl inh 3.1, DENV2 CPE rescue 21.9* and XiGFP reactiv 0.8.
For C/C=C(\C)C(=O)Nc1cccc(C2=NOC3(C2)C[C@@H](C(N)=O)N(C(=O)c2ccccc2C(=O)c2ccccc2)C3)c1 (some centres not stated) the results were CFTR F508del cor -3.6, Cneo AK release -0.4, FN deposition inh -5.5, DENV2 CPE rescue 22.7* and XiGFP reactiv 0.3.
For CCC(=O)N1C[C@@H](C)[C@H](OC)CN(C)C(=O)c2ccc(NC(=O)C3CC3)cc2OC[C@@H]1C the results were CFTR F508del cor 0.7, Cneo AK release -6.9, PGC1a acetyl inh 3.6, FN deposition inh 2.8, DENV2 CPE rescue 2.5 and XiGFP reactiv -0.2.
`C[C@@H]1CN([C@H](C)CO)C(=O)c2cc(NC(=O)Cc3cn(C)c4ccccc34)ccc2O[C@@H]1CN(C)C(=O)NC1CCCCC1` gave CFTR F508del cor 4.0, Cneo AK release -2.9, PGC1a acetyl inh 0.7, FN deposition inh -7.6, DENV2 CPE rescue -1.3 and XiGFP reactiv -1.0.
For O=C(NCCCN1CCOCC1)[C@@H]1[C@@H](CO)[C@@H]2Cn3c(ccc(C4=CCCC4)c3=O)[C@H]1N2 the results were CFTR F508del cor 1.9, Cneo AK release -4.6, DENV2 CPE rescue 8.1 and XiGFP reactiv 0.2.
Screening COc1cccc(-c2nc3nc(C)cc(C)n3c2NC2CCCC2)c1 returned CFTR F508del cor 0.5, FN deposition inh -6.9, DENV2 CPE rescue 29.6* and XiGFP reactiv -0.1.
Screening O=C(CCC1CCCN(C(=O)c2cc(C3CC3)[nH]n2)C1)N1CCN(c2ccccn2)CC1 (configuration not stated) returned CFTR F508del cor -2.8, PGC1a acetyl inh 97.8*, FN deposition inh 9.7, DENV2 CPE rescue -2.0 and XiGFP reactiv 0.0.
`O=C1[C@H]2[C@@H](c3ccc(Cl)cc3)N3C(=O)N(c4cccc(F)c4)C(=O)[C@@]3(Cc3ccc(Cl)cc3)[C@H]2C(=O)N1C1CCCCC1` gave Cneo AK release 0.7 and PGC1a acetyl inh -2.3.
Screening CCC/C(C#CCCN1C(=O)c2ccccc2C1=O)=C1/c2ccccc2C(=O)N1c1ccccc1 returned CFTR F508del cor 1.0, Cneo AK release -0.3, PGC1a acetyl inh -11.3, FN deposition inh -13.0, DENV2 CPE rescue 78.7* and XiGFP reactiv 0.0.
For Cc1ccc(S(=O)(=O)Nc2ccc3c(c2)CC(=O)N([C@H](C)CO)C[C@H](C)[C@@H](CN(C)C(=O)Nc2cccc4ccccc24)O3)cc1 the results were CFTR F508del cor -4.1, Cneo AK release 1.4, PGC1a acetyl inh -10.9, DENV2 CPE rescue 96.4* and XiGFP reactiv 0.0.
`Cc1noc(C)c1NC(=O)N(C)C[C@@H]1OCCCC[C@@H](C)Oc2ccc(NC(=O)NC(C)C)cc2C(=O)N([C@H](C)CO)C[C@H]1C` gave CFTR F508del cor -1.8, PGC1a acetyl inh 11.5, DENV2 CPE rescue -7.1 and XiGFP reactiv 0.0.
O=C(O)C1=C[C@H](C2CC2)C[C@H](OCc2ccc(CO)cc2)O1 was read as CFTR F508del cor -3.2, Cneo AK release -1.2, PGC1a acetyl inh -6.1, FN deposition inh -0.7, DENV2 CPE rescue 22.3*! and XiGFP reactiv -0.1.
Screening CCCCCCCCSC1=CC(=O)C(OC)=C(OC)C1=O returned CFTR F508del cor -5.1, Cneo AK release -2.5, PGC1a acetyl inh -2.4, FN deposition inh 6.5, DENV2 CPE rescue 70.6* and XiGFP reactiv 0.9.
N#Cc1ccc(-c2ccc(OCC(=O)NN=Cc3ccncc3)cc2)cc1 was read as FN deposition inh 8.6, DENV2 CPE rescue 29.5* and XiGFP reactiv 0.8.
CC(C)=CCC[C@](C)(O)C1CC[C@]2(C)C1C(O)CC1[C@@]3(C)CCC(O)C(C)(C)C3C(O[C@@H]3OC(CO)C(O)C(O)C3O[C@@H]3OC(C)C(O)C(O)C3O)C[C@]12C (some centres not stated) was read as CFTR F508del cor 0.6, Cneo AK release 3.5, FN deposition inh -4.3, DENV2 CPE rescue -7.8 and XiGFP reactiv 0.0.
`CC1(C)CC(=O)C2=C(C1)Nc1ccccc1NC2c1ccc(F)c(F)c1` (configuration not stated) gave CFTR F508del cor 0.6, Cneo AK release 0.0, PGC1a acetyl inh -9.3, FN deposition inh 0.8, DENV2 CPE rescue 22.7* and XiGFP reactiv 0.2.
Screening C[C@@H]1CN([C@H](C)CO)C(=O)c2cc(NC(=O)Nc3ccc(C(F)(F)F)cc3)ccc2O[C@@H](C)CCCCO[C@H]1CN(C)C(=O)NC1CCCCC1 returned CFTR F508del cor 5.9, Cneo AK release -2.9, PGC1a acetyl inh 5.0, DENV2 CPE rescue -4.0 and XiGFP reactiv 0.0.
CO[C@H]1CN(C)C(=O)c2cc(NC(=O)c3nc4ccccc4s3)ccc2OC[C@H](C)NC[C@H]1C was read as CFTR F508del cor -3.8, Cneo AK release 2.4, PGC1a acetyl inh -2.2, FN deposition inh -3.2, DENV2 CPE rescue 16.0 and XiGFP reactiv 0.3.
